Results on 2 molecules are retold here after ChEMBL document CHEMBL1629705, “PSI-7851, a pronucleotide of beta-D-2'-deoxy-2'-fluoro-2'-C-methyluridine monophosphate, is a potent and pan-genotype inhibitor of hepatitis C virus replication” (Antimicrob Agents Chemother, 2010).

Activity calls are given as the source filed them. The calls are words filed in the database; no cut-off is given here.

The target in series [1] is DNA-directed RNA polymerase II subunit RPB1 (Homo sapiens, UniProt P24928). The experiment in a line: Inhibition of human RNA polymerase 2 assessed as synthesis of RNA products at 1 uM. In a few lines:
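In vitro transcription by HeLa nuclear extract from CMV immediate-early promoter DNA. Mix: 400 μM ATP, CTP and UTP, 16 μM GTP, [α-32P]GTP, 3 mM MgCl2, in 20 mM HEPES pH 7.9 buffer with KCl, EDTA, DTT and glycerol. Inhibitor up to 1 mM. 30°C for 60 min. RNA purified, run on 6% sequencing gel and quantified by phosphorimager.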

Series [2] concerns Hepatitis C virus. Briefly: Antiviral activity against Hepatitis C virus isolate Con1 infected in human HuH-7 cells assessed as inhibition of viral RNA replication after 4 days by luciferase reporter gene assay. The series is classed as functional, Hepacivirus hominis. Particulars: Con1, Huh-7, 96 h. In a few lines:
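Genotype 1b Con1 subgenomic replicon cells (ET-lunet, 3,000 cells/well, firefly luciferase ET replicon; clone A, 1,500 cells/well) incubated 4 days with serially diluted compound. Replication read by luciferase luminescence and/or real-time RT-PCR.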

For series [3], the system named is Hepatitis C virus. The experiment in a line: Antiviral activity against Hepatitis C virus isolate Con1 harboring Btat protein assessed as viral RNA level by quantitative real-time PCR. The series is classed as functional, organism-based, Hepacivirus hominis. (In qPCR the cycle at which signal appears reflects the starting amount.)
In series [4] the test system is Hepatitis C virus. Briefly: Antiviral activity against Hepatitis C virus genotype 1b harboring Ntat protein assessed as viral RNA level by quantitative real-time PCR. The series is classed as functional, organism-based, Hepacivirus hominis.
Series [5] has as its system Hepatitis C virus. Briefly: Antiviral activity against Hepatitis C virus H77. The series is classed as functional, organism-based, Hepacivirus hominis. Particulars: genotype 1a H77.
The subject of series [6] is West Nile virus. The experiment in a line: Antiviral activity against West Nile virus New York by neutral red assay. It counts as functional, organism-based.
For series [7], the system named is Influenza A virus. The experiment in a line: Antiviral activity against Influenza A virus (A/Brisbane/59/2007 (H1N1)) infected in HFF by neutral red assay. The series is classed as functional, organism-based.
In series [8] the test system is Influenza A virus. The experiment in a line: Antiviral activity against Influenza A virus (A/Brisbane/10/2007(H3N2)) infected in HFF by neutral red assay. It counts as functional, organism-based.
The subject of series [9] is Human immunodeficiency virus. Briefly: Antiviral activity against HIV infected in human HeLaP4 cells by beta-galactosidase-based reporter gene assay. The conditions noted are these: Human immunodeficiency virus 1, HeLaP4. The series is classed as functional, organism-based. In a few lines: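 P4 cells (HeLa expressing CD4/CXCR4 with HIV-1 LTR-driven LacZ), 10,000 cells/well, incubated overnight at 37°C, 5% CO2. Compound added 4 h before infection with HIV NL4-3 (4 ng/well p24-equivalent) plus DEAE-dextran 20 μg/ml. Incubated further 40–42 h. Beta-galactosidase read by luminescence; percent inhibition versus no-drug wells.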
Background: In a reporter assay the amount or activity of a reporter protein is the signal.

A short description of series [10]: Cytotoxicity against human CEM cells assessed as effect on cellular GAPDH RNA level after 8 days by quantitative real-time PCR. It counts as cell-based. Particulars: CEM (CCRF-CEM) cells.
The nature of series [11]: Cytotoxicity against HFF. The series is classed as cell-based. Particulars: human, HFF cells.
Series [12] can be described thus: Cytotoxicity against human HepAD38 cells. The series is classed as cell-based.
For series [13], the system named is HepG2. Briefly: Mitochondrial toxicity in human HepG2 cells assessed as effect on mitochondrial cytochrome c oxidase subunit 2 gene level up to 100 uM after 14 days by real-time PCR assay. It counts as cell-based. Particulars: hepg2, 336 h. In a few lines:
(§1)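 HepG2 or CEM cells incubated 14 days with compound up to 100 μM, ddC as control. Medium and compound replenished on days 7 and 11. Mitochondrial COXII gene and nuclear rDNA measured by multiplex quantitative RT-PCR.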

In series [14] the test system is CCRF-CEM. Briefly: Mitochondrial toxicity in human CEM cells assessed as effect on mitochondrial cytochrome c oxidase subunit 2 gene level up to 100 uM after 14 days by quantitative real-time PCR assay. The series is classed as cell-based. Particulars: 336 h. A digest of the protocol:
as §1

Series [15] has as its system CCRF-CEM. The experiment in a line: Cytotoxicity against human CEM cells assessed as effect on ribosome RNA gene level at up to 100 uM after 14 days by quantitative real-time PCR assay. The series is classed as cell-based. The conditions noted are these: 336 h. In a few lines: as §1
Series [16] can be described thus: Cytotoxicity against human HepG2 cells. The series is classed as cell-based. In a few lines: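 Cells treated 8 days with compound serially diluted from 100 μM in DMSO-containing medium, gemcitabine (1 μM) or DMSO control. Viability by MTS-type tetrazolium assay, absorbance at 490 nm with medium-only blanks. Value derived by comparison with DMSO control wells.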

Series [17] can be described thus: Cytotoxicity against human CEM cells assessed as inhibition of mitochondrial DNA synthesis. It counts as cell-based. The conditions noted are these: CEM (CCRF-CEM) cells. In a few lines: as §1
Series [18] in a line: Cytotoxicity against human erythroid progenitor cells after 14 to 16 days by colony formation assay. It counts as cell-based. In a few lines:
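Normal human bone marrow erythroid and myeloid progenitors, 2 × 10^4 cells per culture in methylcellulose with rh-SCF 50 ng/ml, rh-IL-3 10 ng/ml, rh-GM-CSF 10 ng/ml and rh-EPO 3 U/ml. Compound up to 50 μM, DMSO control 0.1%, 14–16 days.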

Series [19] concerns Hepatitis C virus. The experiment in a line: Antiviral activity against Hepatitis C virus harboring NS5B polymerase S96T/N142T mutant gene infected in human lunet cells by luciferase-based replicon assay. The series is classed as functional, Hepacivirus hominis. A digest of the protocol: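 ET-lunet cells with the ET genotype 1b replicon, wild-type or S96T/N142T (ET replicon with these mutations electroporated into Lunet cells, selected in 0.2 mg/ml G418). 3,000 cells/well, 4 days with serially diluted compound. Firefly luciferase luminescence read-out; EC90 from dose–response.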
(In general: Replicon systems follow genome replication, usually without infectious particles.)

In series [20] the test system is Hepatitis C virus. The experiment in a line: Selectivity ratio of EC90 for Hepatitis C virus harboring NS5B polymerase S282T mutant gene to EC90 for Hepatitis C virus harboring wild-type NS5B polymerase. It counts as functional, Hepacivirus hominis. A digest of the protocol: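 Clone A genotype 1b (Con1) replicon cells, wild-type or S282T mutant (selected with 2′-C-methyladenosine). 1,500 cells/well, 4 days with serially diluted compound. HCV RNA by real-time RT-PCR; EC90 from dose–response.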

Series [21] relates to Hepatitis C virus. The experiment in a line: Antiviral activity against Hepatitis C virus assessed as log reduction in viral RNA at 0.1 uM after 3 weeks. It counts as functional, Hepacivirus hominis. A digest of the protocol: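 ET-lunet replicon cells seeded at 1 × 10^5/well without G418, treated at 0.1, 1 or 2 μM (final DMSO 0.5%). Passaged 1:3–1:4 every 3–4 days for 3 weeks with fresh compound. Then compound withdrawn and cells grown 3 more weeks in 0.25 mg/ml G418. HCV RNA by RT-PCR (ΔΔCt vs rRNA and DMSO controls, log change). Colonies fixed in formaldehyde and stained with crystal violet at 6 weeks.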

As for `C[C@@]1(F)[C@H](O)[C@@H](COP(=O)(O)OP(=O)(O)OP(=O)(O)O)O[C@H]1n1ccc(=O)[nH]c1=O` [GS-461203], in [1], the inhibition result was “Active”.
As usually defined, the EC90 is the concentration at which the effect reaches the 90% level. The term EC50 denotes the concentration that produces a half-maximal response. A word on the CC50: it is the concentration at which the toxic effect on the cells reaches its halfway point. Turning to `CC(C)OC(=O)[C@H](C)NP(=O)(OC[C@H]1O[C@@H](n2ccc(=O)[nH]c2=O)[C@](C)(F)[C@@H]1O)Oc1ccccc1` (some centres undefined), the EC90 in series [2] came to 4320 nM; in [3], 650 nM; in series [4], 750 nM; in [5] it was 340 nM; in series [19], 390 nM. Also, the EC50 in series [3] was 90 nM; in series [4], 93 nM; in [5], 190 nM; in series [6], more than 100000 nM; in [7], more than 100000 nM; in series [8] it was more than 100000 nM. Further, the EC50 in series [9] is more than 100000 nM. Besides, the CC50 at 192 h in series [10] was more than 100000 nM. For the same molecule, the CC50 in [11] is more than 100000 nM; in [12] it was more than 100000 nM; in [18], more than 50000 nM. Further, the Activity entry in [13], in [14] and in series [15] was “Non-toxic” each time. The CC90 was 12800 nM in series [16] and less than 3000 nM in series [17]. Besides, in [20], the Selectivity ratio is 16.4. Besides, the FC in [21] amounted to 0.58.
